Reference: ChEMBL document CHEMBL1140905

Legend:
[1] = test system: Staphylococcus aureus; experiment: Inhibition of staphyloxanthin biosynthesis in Staphylococcus aureus Pig1 isolate after 72 hrs; type: functional, organism-based; conditions: PIG1, 72 h
How it was run: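 Wild-type clinical isolate Pig1 grown in THB (1 mL) with serially diluted compounds, 37 °C, 72 h, in duplicate. Cells centrifuged and washed twice with PBS. Pigment extracted with methanol, OD read at 450 nm. IC50 from dose-response fit of OD data.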

[2] = test system: BL21-DE3; experiment: Selectivity ratio of IC50 for human squalene synthase to IC50 for Staphylococcus aureus dehydrosqualene synthase expressed in Escherichia coli BL21 (DE3) cells
[3] = target: T1, Squalene synthase (Homo sapiens, UniProt P37268); experiment: Inhibition of human recombinant squalene synthase expressed in Escherichia coli BL21 (DE3) cells assessed as formation of 1,10-dioic acid metabolite by liquid scintillation
T1 sequence (P37268 whole entry): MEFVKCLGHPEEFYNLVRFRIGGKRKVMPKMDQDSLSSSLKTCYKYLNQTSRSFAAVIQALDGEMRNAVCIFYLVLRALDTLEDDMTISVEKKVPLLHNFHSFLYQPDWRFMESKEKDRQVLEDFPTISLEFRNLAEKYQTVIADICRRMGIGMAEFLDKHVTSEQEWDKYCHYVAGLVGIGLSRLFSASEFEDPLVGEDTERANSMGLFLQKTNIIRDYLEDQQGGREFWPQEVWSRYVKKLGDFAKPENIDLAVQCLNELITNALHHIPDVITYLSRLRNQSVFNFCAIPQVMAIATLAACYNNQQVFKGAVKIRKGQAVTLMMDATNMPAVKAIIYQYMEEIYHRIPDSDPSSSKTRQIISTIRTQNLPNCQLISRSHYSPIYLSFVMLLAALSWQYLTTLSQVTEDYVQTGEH

[4] = target: T2, 4,4'-diapophytoene synthase (Staphylococcus aureus, UniProt A9JQL9); experiment: Inhibition of Staphylococcus aureus dehydrosqualene synthase expressed in Escherichia coli BL21 (DE3) cells by continuous spectrophotometric assay
T2 sequence (A9JQL9 whole entry): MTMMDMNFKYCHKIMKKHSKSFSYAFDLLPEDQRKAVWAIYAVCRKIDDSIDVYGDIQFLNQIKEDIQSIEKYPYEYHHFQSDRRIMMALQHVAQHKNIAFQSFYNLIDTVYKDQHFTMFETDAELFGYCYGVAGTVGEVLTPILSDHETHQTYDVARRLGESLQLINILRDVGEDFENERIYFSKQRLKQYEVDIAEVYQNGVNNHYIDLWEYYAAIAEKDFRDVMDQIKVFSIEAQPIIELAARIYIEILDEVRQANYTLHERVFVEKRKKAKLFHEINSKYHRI
How it was run: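 His-tagged S. aureus CrtM, Ni-NTA purified after IPTG induction (1 mM, 4 h). Compounds preincubated with 2 μg CrtM for 30 min at 20 °C. Phosphate release followed by continuous spectrophotometric coupled assay. IC50 from dose-response fit; Ki derived from IC50 and reported Km.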

[5] = test system: BL21-DE3; experiment: Selectivity ratio of IC50 for human squalene synthase to IC50 for Staphylococcus aureus dehydrosqualene synthase expressed in Escherichia coli BL21 (DE3) cells assessed as relative selectivity relative to potassium 4-(3-phenoxyphenyl)-1-phosphonatobutane-1-sulfonate

`O=P(O)(O)C(CCCc1cccc(Oc2ccc(Cc3ccccc3)cc2)c1)S(=O)(=O)O` (stereo not given) showed an IC50 [1] of 49 nM.
For `CC(C)(C)c1ccc(Oc2cccc(CCCC(P(=O)(O)O)S(=O)(=O)O)c2)cc1` (stereo not given), the IC50 [1] was 21 nM.
`O=P(O)(O)C(CCCc1cccc(Oc2ccccc2)c1)S(=O)(=O)O` (racemic) gave an IC50 [1] of 110 nM.
For `CP(=O)(O)C(CCCc1ccc(-c2ccccc2)cc1)P(=O)(O)O` (stereo not given), the Ratio IC50 [2] was 0.014, the IC50 [3] was 72 nM and the IC50 [4] was 5.4 µM. It also gave a Ratio IC50 [5] of 4.7 and an IC50 [1] of 1400 nM.
In the case of `CCCc1ccc(Oc2cccc(CCCC(P(=O)(O)O)S(=O)(=O)O)c2)cc1` (stereo not given), the Ki [4] is reported as 5 nM and the IC50 [1] is reported as 93 nM.
With `O=P(O)(O)C(CCCc1cccc(Oc2ccc(-c3ccco3)cc2)c1)S(=O)(=O)O` (stereo not given) the IC50 [4] was 26.3 µM and the IC50 [1] was 1100 nM.
`O=P(O)(O)C(CCCc1cccc(Oc2cccc(C(F)(F)F)c2)c1)S(=O)(=O)O` (stereo not given) gave an IC50 [4] of 9.8 µM and an IC50 [1] of 74 nM.
With `O=P(O)(O)C(CCCc1cccc(Cc2ccccc2)c1)S(=O)(=O)O` (stereo not given) the IC50 [1] was 170 nM.
`O=P(O)(O)C(CCCc1cccc(Oc2ccc(C(F)(F)F)cc2)c1)S(=O)(=O)O` (stereo not given) showed an IC50 [1] of 40 nM.
For `O=P(O)(O)C(CCCc1ccc(-c2ccccc2)cc1)P(=O)(O)O`, the Ki [4] was 1 nM and the IC50 [1] was 2200 nM.
For `O=P(O)(O)C(Cc1cccc(Oc2ccccc2)c1)S(=O)(=O)O` (stereo not given), the Ratio IC50 [2] was 0.0022, the Ratio IC50 [5] was 0.8 and the IC50 [1] was 33900 nM.
`O=P(O)(O)[C@@H](CCCc1cccc(Oc2ccccc2)c1)S(=O)(=O)O` was tested, and the IC50 [4] was 47.9 µM and the IC50 [1] was 310 nM.
For `O=P(O)(O)C(CCCc1ccc(-c2ccc(C(F)(F)F)cc2)cc1)P(=O)(O)O`, the Ratio IC50 [2] was 0.014, the Ki [4] was 0.5 nM and the Ratio IC50 [5] was 4.8. It also gave an IC50 [1] of 1100 nM.
In the case of `O=P(O)(O)C(CCCc1cccc(Oc2ccc(F)c(F)c2)c1)S(=O)(=O)O` (stereo not given), the IC50 [4] is reported as 1.7 µM and the IC50 [1] is reported as 110 nM.
Work on `O=P(O)(O)C(CCCc1cccc(Oc2cc(F)cc(F)c2)c1)S(=O)(=O)O` (stereo not given) yielded an IC50 [4] of 4.6 µM and an IC50 [1] of 15 nM.
`O=P(O)(O)C(CCc1cccc(Oc2ccccc2)c1)S(=O)(=O)O` (stereo not given) gave a Ratio IC50 [2] of 0.0011, a Ratio IC50 [5] of 0.4 and an IC50 [1] of 20400 nM.
`O=P(O)(O)C(CCCc1cccc(Oc2ccccc2C(F)(F)F)c1)S(=O)(=O)O` (stereo not given) showed an IC50 [4] of 53.7 µM and an IC50 [1] of 460 nM.
In the case of `O=P(O)(O)C(CCCc1cc(Oc2ccc(F)cc2)ccc1F)S(=O)(=O)O` (stereo not given), the IC50 [4] is reported as 2.1 µM and the IC50 [1] is reported as 59 nM.
For `O=P(O)(O)C(CCCc1cccc(Oc2ccc(Cl)cc2)c1)S(=O)(=O)O` (stereo not given), the IC50 [4] was 2.5 µM and the IC50 [1] was 39 nM.
`O=P(O)(O)C(CCCc1cccc(Oc2cccc(F)c2)c1)S(=O)(=O)O` (stereo not given) showed an IC50 [4] of 2.2 µM and an IC50 [1] of 220 nM.
`O=P(O)(O)C(CCCc1cccc(Oc2ccc3occc3c2)c1)S(=O)(=O)O` (stereo not given) gave an IC50 [4] of 2.1 µM and an IC50 [1] of 15 nM.
With `Cc1ccc(-c2ccc(CCCC(P(=O)(O)O)S(=O)(=O)O)cc2)cc1` (stereo not given) the IC50 [1] was 180 nM.
Molecule `O=P(O)(O)C(CCCc1ccc(Oc2ccccc2)cc1)S(=O)(=O)O` (stereo not given) has an IC50 [1] of 190 nM.
`COc1ccc(Oc2ccc(F)cc2)cc1CCCC(P(=O)(O)O)S(=O)(=O)O` (stereo not given) gave an IC50 [1] of 13800 nM.
Molecule `O=P(O)(O)C(CCCc1cccc(Oc2ccc(F)cc2)c1)S(=O)(=O)O` (stereo not given) has a Ki [4] of 5 nM and an IC50 [1] of 52 nM.
Molecule `O=P(O)(O)C(CCCc1cccc(Nc2ccccc2)c1)S(=O)(=O)O` (stereo not given) has an IC50 [1] of 500 nM.
In the case of `O=P(O)(O)C(CCCc1cccc(Oc2ccccc2Cc2ccccc2)c1)S(=O)(=O)O` (stereo not given), the IC50 [1] is reported as 19 nM.
Work on `O=P(O)(O)C(CCCc1ccc(-c2ccccc2)cc1)S(=O)(=O)O` (stereo not given) yielded an IC50 [1] of 350 nM.
With `CCCCc1ccc(-c2ccc(CCCC(P(=O)(O)O)S(=O)(=O)O)cc2)cc1` (stereo not given) the IC50 [1] was 160 nM.
With `O=P(O)(O)[C@H](CCCc1cccc(Oc2ccccc2)c1)S(=O)(=O)O` the IC50 [1] was 50 nM.
Molecule `O=P(O)(O)C(CCCc1cccc(Oc2ccccc2F)c1)S(=O)(=O)O` (stereo not given) has an IC50 [4] of 6.9 µM and an IC50 [1] of 510 nM.
Work on `CCCOc1cccc(-c2ccc(CCCC(P(=O)(O)O)S(=O)(=O)O)cc2)c1` (stereo not given) yielded an IC50 [1] of 490 nM.
For `O=P(O)(O)C(CCCc1cccc(Oc2ccc(Cl)c(Cl)c2)c1)S(=O)(=O)O` (stereo not given), the IC50 [4] was 2.2 µM and the IC50 [1] was 11 nM.
`O=P(O)(O)C(CCCc1ccc(-c2ccc(F)cc2F)cc1)S(=O)(=O)O` (stereo not given) gave an IC50 [1] of 180 nM.
`CCn1c2ccccc2c2cc(CCCC(P(=O)(O)O)S(=O)(=O)O)ccc21` (stereo not given) was tested, and the IC50 [1] was 263000 nM.
`O=P(O)(O)C(CCCc1cccc(Oc2ccc(Oc3ccccc3)cc2)c1)S(=O)(=O)O` (stereo not given) gave an IC50 [1] of 100 nM.
With `O=P(O)(O)C(CCCc1cccc(Oc2ccc(O)cc2)c1)S(=O)(=O)O` (stereo not given) the IC50 [1] was 6800 nM.
Molecule `O=P(O)(O)C(CCCc1cccc(Oc2cc(Cl)cc(Cl)c2)c1)S(=O)(=O)O` (stereo not given) has an IC50 [4] of 6.3 µM and an IC50 [1] of 51 nM.
